For this test, the target named is Transthyretin (Homo sapiens) (UniProt P02766). Kind of test: Inhibition of transthyretin (unknown origin) aggregation at 2 mol equiv measured at 36 hrs by congo red assay relative to control. Summed up:
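TTR aggregation was induced at pH 4.5 with or without the test agent. Aggregation was scored by Congo red at its peak, 36 h. Thioflavin T was not usable because dissolved, filtered TTR gives high background fluorescence.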

For the molecule `O=C(O)c1cc(-c2ccc(F)cc2F)ccc1O`, the inhibition was > 90%.

The inhibition is how much of the control response was suppressed.

The values above are taken from ChEMBL document CHEMBL2429806, “Designed Trpzip-3 β-Hairpin Inhibits Amyloid Formation in Two Different Amyloid Systems” (ACS Med Chem Lett, 2013).
